# Measurements from ChEMBL document CHEMBL4002604, “Evaluation of biological properties of 3,3',4,4'-benzophenonetetracarboxylic dianhydride derivatives and their ability to inhibit hexokinase activity” (2017).
# Calls of active or inactive are those of the source. No cut-off for these calls is given here.
# How the values were obtained:
# P19 [1] = assay: Cytotoxicity against undifferentiated mouse P19 cells assessed as cell mass at 1 to 100 uM after 24 hrs by SRB assay relative to control; assay type: functional
# How it was run: (§1)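 Cell mass by SRB assay in P19 cells (CRL-1825), either undifferentiated (P19SCs) or differentiated (P19dCs). Cells exposed to 1, 10 or 100 µM for 24, 48 or 72 h. Values expressed relative to untreated control. Means ± SD from at least 4 independent measurements, 6 repeats each. Significance vs control at p<0.05.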
# P19 [2] = assay: Cytotoxicity against differentiated mouse P19 cells assessed as cell mass at 1 to 100 uM after 72 hrs by SRB assay relative to control; assay type: functional; how it was run: as §1
# P19 [3] = assay: Cytotoxicity against differentiated mouse P19 cells assessed as cell mass at 1 to 100 uM after 24 hrs by SRB assay relative to control; assay type: functional; how it was run: as §1
# P19 [4] = assay: Cytotoxicity against differentiated mouse P19 cells assessed as metabolic activity at 1 to 100 uM after 48 hrs by resazurin assay relative to control; assay type: functional
# How it was run: (§2)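 Metabolic activity by resazurin reduction in undifferentiated (P19SCs) or differentiated (P19dCs) P19 cells. Exposure to 1, 10 or 100 µM for 24, 48 or 72 h. Read-out relative to untreated control. Significance vs control at p<0.05.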
# P19 [5] = assay: Cytotoxicity against undifferentiated mouse P19 cells assessed as cell mass at 1 to 100 uM after 48 hrs by SRB assay relative to control; assay type: functional; how it was run: as §1
# P19 [6] = assay: Cytotoxicity against differentiated mouse P19 cells assessed as metabolic activity at 1 to 100 uM after 24 hrs by resazurin assay relative to control; assay type: functional; how it was run: as §2
# P19 [7] = assay: Cytotoxicity against differentiated mouse P19 cells assessed as cell mass at 1 to 100 uM after 48 hrs by SRB assay relative to control; assay type: functional; how it was run: as §1
# P19 [8] = assay: Cytotoxicity against undifferentiated mouse P19 cells assessed as metabolic activity at 1 to 100 uM after 24 hrs by resazurin assay relative to control; assay type: functional; how it was run: as §2
# P19 [9] = assay: Cytotoxicity against undifferentiated mouse P19 cells assessed as metabolic activity at 1 to 100 uM after 72 hrs by resazurin assay relative to control; assay type: functional; how it was run: as §2
# P19 [10] = assay: Cytotoxicity against differentiated mouse P19 cells assessed as metabolic activity at 1 to 100 uM after 72 hrs by resazurin assay relative to control; assay type: functional; how it was run: as §2
# P19 [11] = assay: Cytotoxicity against undifferentiated mouse P19 cells assessed as metabolic activity at 1 to 100 uM after 48 hrs by resazurin assay relative to control; assay type: functional; how it was run: as §2
# P19 [12] = assay: Cytotoxicity against undifferentiated mouse P19 cells assessed as cell mass at 1 to 100 uM after 72 hrs by SRB assay relative to control; assay type: functional; how it was run: as §1
# [13] = target: T1, Hexokinase-2 (Mus musculus) (UniProt O08528); assay: Inhibition of HK2 isolated from mouse undifferentiated P19 cell lysates at […] using [U-14C]-labeled glucose as substrate in presence of ATP and NADP by G6PD enzyme coupled spectrophotometric assay
# T1 sequence (whole entry): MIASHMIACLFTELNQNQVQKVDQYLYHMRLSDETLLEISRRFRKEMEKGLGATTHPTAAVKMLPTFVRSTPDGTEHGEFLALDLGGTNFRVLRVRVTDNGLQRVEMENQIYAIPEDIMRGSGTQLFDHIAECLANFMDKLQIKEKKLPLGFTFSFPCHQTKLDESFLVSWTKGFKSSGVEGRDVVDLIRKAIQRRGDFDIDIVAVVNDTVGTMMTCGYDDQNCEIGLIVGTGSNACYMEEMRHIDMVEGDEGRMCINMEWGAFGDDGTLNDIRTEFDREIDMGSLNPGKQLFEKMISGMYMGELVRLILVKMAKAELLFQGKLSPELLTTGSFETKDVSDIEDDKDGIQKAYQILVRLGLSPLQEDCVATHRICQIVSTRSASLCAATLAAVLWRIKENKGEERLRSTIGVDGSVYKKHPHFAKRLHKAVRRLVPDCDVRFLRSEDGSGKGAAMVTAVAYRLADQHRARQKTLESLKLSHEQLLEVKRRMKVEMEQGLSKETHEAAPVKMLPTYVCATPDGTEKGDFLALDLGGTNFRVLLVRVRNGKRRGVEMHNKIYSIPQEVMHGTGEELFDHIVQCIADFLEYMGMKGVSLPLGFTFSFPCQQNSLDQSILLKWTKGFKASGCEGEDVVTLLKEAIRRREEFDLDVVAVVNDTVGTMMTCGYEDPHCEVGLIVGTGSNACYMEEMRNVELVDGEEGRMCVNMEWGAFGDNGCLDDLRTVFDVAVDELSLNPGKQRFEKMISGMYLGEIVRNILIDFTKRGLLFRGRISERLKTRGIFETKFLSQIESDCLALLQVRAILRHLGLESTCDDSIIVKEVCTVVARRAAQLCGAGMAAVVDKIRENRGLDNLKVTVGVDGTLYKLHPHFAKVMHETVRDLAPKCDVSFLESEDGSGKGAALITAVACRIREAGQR
# How it was run: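 Hexokinase activity measured in supernatant of freshly prepared, centrifuged lysates of undifferentiated P19 cells. Buffer was 100 mM Tris-HCl pH 8.0 with 0.5 mM EDTA, 10 mM MgCl2, 2 mM glucose, 0.1 mM NADP and 0.1 U/ml G6PD. After 10 min preincubation at 37°C, 10 mM ATP was added to start the reaction. NADPH formation was followed at 340 nm. Four independent experiments, ≥4 repeats each.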
# P19 [14] = assay: Cytotoxicity against undifferentiated mouse P19 cells assessed as mitochondrial superoxide anion level at 100 uM after 72 hrs by MitoSox dye based fluorescence assay relative to control; assay type: functional
# How it was run: (§3)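 Undifferentiated (P19SCs) or differentiated (P19dCs) P19 cells incubated 24 or 72 h with 1 or 100 µM. Mitochondrial membrane potential and mitochondrial superoxide levels measured and expressed relative to untreated control. Means ± SD from 4 independent measurements, at least 4 repeats each. Significance at p<0.05.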
# P19 [15] = assay: Cytotoxicity against differentiated mouse P19 cells assessed as mitochondrial superoxide anion level at 100 uM after 24 hrs by MitoSox dye based fluorescence assay relative to control; assay type: functional; how it was run: as §3
# P19 [16] = assay: Cytotoxicity against differentiated mouse P19 cells assessed as mitochondrial superoxide anion level at 1 uM after 72 hrs by MitoSox dye based fluorescence assay relative to control; assay type: functional; how it was run: as §3
# P19 [17] = assay: Cytotoxicity against differentiated mouse P19 cells assessed as mitochondrial membrane potential at 1 uM after 72 hrs by TMRF dye based fluorescence assay relative to control; assay type: functional; how it was run: as §3
# P19 [18] = assay: Cytotoxicity against differentiated mouse P19 cells assessed as mitochondrial superoxide anion level at 1 uM after 24 hrs by MitoSox dye based fluorescence assay relative to control; assay type: functional; how it was run: as §3
# P19 [19] = assay: Cytotoxicity against differentiated mouse P19 cells assessed as mitochondrial membrane potential at 1 uM after 24 hrs by TMRF dye based fluorescence assay relative to control; assay type: functional; how it was run: as §3
# P19 [20] = assay: Cytotoxicity against differentiated mouse P19 cells assessed as mitochondrial membrane potential at 100 uM after 72 hrs by TMRF dye based fluorescence assay relative to control; assay type: functional; how it was run: as §3
# P19 [21] = assay: Cytotoxicity against undifferentiated mouse P19 cells assessed as mitochondrial superoxide anion level at 1 uM after 24 hrs by MitoSox dye based fluorescence assay relative to control; assay type: functional; how it was run: as §3
# P19 [22] = assay: Cytotoxicity against undifferentiated mouse P19 cells assessed as mitochondrial membrane potential at 100 uM after 72 hrs by TMRF dye based fluorescence assay relative to control; assay type: functional; how it was run: as §3
# P19 [23] = assay: Cytotoxicity against undifferentiated mouse P19 cells assessed as mitochondrial membrane potential at 1 uM after 72 hrs by TMRF dye based fluorescence assay relative to control; assay type: functional; how it was run: as §3
# P19 [24] = assay: Cytotoxicity against undifferentiated mouse P19 cells assessed as mitochondrial membrane potential at 100 uM after 24 hrs by TMRF dye based fluorescence assay relative to control; assay type: functional; how it was run: as §3
# P19 [25] = assay: Cytotoxicity against undifferentiated mouse P19 cells assessed as mitochondrial membrane potential at 1 uM after 24 hrs by TMRF dye based fluorescence assay relative to control; assay type: functional; how it was run: as §3
# P19 [26] = assay: Cytotoxicity against differentiated mouse P19 cells assessed as mitochondrial superoxide anion level at 100 uM after 72 hrs by MitoSox dye based fluorescence assay relative to control; assay type: functional; how it was run: as §3
# P19 [27] = assay: Cytotoxicity against differentiated mouse P19 cells assessed as mitochondrial membrane potential at 100 uM after 24 hrs by TMRF dye based fluorescence assay relative to control; assay type: functional; how it was run: as §3
# P19 [28] = assay: Cytotoxicity against undifferentiated mouse P19 cells assessed as mitochondrial superoxide anion level at 1 uM after 72 hrs by MitoSox dye based fluorescence assay relative to control; assay type: functional; how it was run: as §3
# P19 [29] = assay: Cytotoxicity against undifferentiated mouse P19 cells assessed as mitochondrial superoxide anion level at 100 uM after 24 hrs by MitoSox dye based fluorescence assay relative to control; assay type: functional; how it was run: as §3
Compound,Activity (P19 [1]),Activity (P19 [2]),Activity (P19 [3]),Activity (P19 [4]),Activity (P19 [5]),Activity (P19 [6]),Activity (P19 [7]),Activity (P19 [8]),Activity (P19 [9]),Activity (P19 [10]),Activity (P19 [11]),Activity (P19 [12]),further results
OC[C@H]1OC(O)C[C@@H](O)[C@@H]1O (some centres not stated),120.4%,97.4%,90.5%,101.7%,99.6%,90.5%,93.6%,100.1%,101.3%,94.4%,91.2%,103.8%,inhibition [13]: Active
O=C(c1ccc2c(c1)C(=O)N(CCCO)C2=O)c1ccc2c(c1)C(=O)N(CCCO)C2=O,106%,94.7%,110.6%,101.1%,101.5%,100.1%,97.9%,105%,100%,98.1%,98.1%,100%,–
O=C(c1ccc2c(c1)C(=O)N(c1nc[nH]n1)C2=O)c1ccc2c(c1)C(=O)N(c1nc[nH]n1)C2=O,81.2%,82%,93.3%,96.1%,77.6%,114%,96%,92.7%,53.2%,86.5%,94%,45.5%,–
O=C(c1ccc2c(c1)C(=O)N(c1c[nH]c(=O)[nH]c1=O)C2=O)c1ccc2c(c1)C(=O)N(c1c[nH]c(=O)[nH]c1=O)C2=O,115.2%,90.8%,95.8%,105.3%,99.4%,116.3%,88.2%,113.8%,109.6%,105%,103.2%,97.4%,–
O=C(c1ccc2c(c1)C(=O)N(c1ccc(O)cc1)C2=O)c1ccc2c(c1)C(=O)N(c1ccc(O)cc1)C2=O,90.2%,30.9%,86.7%,87.4%,81.8%,96.2%,48.5%,88.5%,79.9%,93.8%,74.4%,86.8%,Activity (P19 [14]): 72.5%; Activity (P19 [15]): 113.2%; Activity (P19 [16]): 138%; Activity (P19 [17]): 144.7%; Activity (P19 [18]): 75.8%; Activity (P19 [19]): 110.6%; Activity (P19 [20]): 136.6%; Activity (P19 [21]): 72.1%; Activity (P19 [22]): 116.7%; Activity (P19 [23]): 93%; Activity (P19 [24]): 206.6%; Activity (P19 [25]): 176.1%; Activity (P19 [26]): 118.8%; Activity (P19 [27]): 65.8%; Activity (P19 [28]): 78.4%; Activity (P19 [29]): 106.6%
O=C(c1ccc2c(c1)C(=O)N(CCO)C2=O)c1ccc2c(c1)C(=O)N(CCO)C2=O,83.9%,80.5%,96.2%,103.7%,92.4%,113.3%,108.4%,101.5%,113.8%,99.4%,107.8%,106.7%,–
O=C(c1ccc2c(c1)C(=O)N(c1ccccc1O)C2=O)c1ccc2c(c1)C(=O)N(c1ccccc1O)C2=O,103.6%,79.8%,95.6%,105.3%,102%,105%,93%,103.5%,101.2%,99.4%,99.7%,106.5%,Activity (P19 [14]): 129.9%; Activity (P19 [15]): 168%; Activity (P19 [16]): 97.8%; Activity (P19 [17]): 89.4%; Activity (P19 [18]): 111.1%; Activity (P19 [19]): 117.8%; Activity (P19 [20]): 93.3%; Activity (P19 [21]): 108.7%; Activity (P19 [22]): 81.6%; Activity (P19 [23]): 81.9%; Activity (P19 [24]): 89.6%; Activity (P19 [25]): 82.2%; Activity (P19 [26]): 86%; Activity (P19 [27]): 112%; Activity (P19 [28]): 115.4%; Activity (P19 [29]): 108.3%
